Assay outcomes: PubChem BioAssay, Sanford-Burnham Center for Chemical Genomics
CCR6 antag = blocks CCL20-driven beta-arrestin recruitment at human CCR6; P51684; CHO-K1 CCR6 PathHunter beta-arrestin, luminescence, CCL20-stimulated; inhibition, % at 20 µM; 0.49% of 340,000 active; AID 493098;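 active = compounds whose inhibition of the agonist-driven luminescence signal at 20 µM reaches about 50%, limit read from the data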;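 note: cells stimulated with CCL20 at 14 nM final; plate controls were DMSO with CCL20 for no effect and DMSO without agonist for full effect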
APJ ag = activates the human apelin receptor APJ; P35414; CHO-K1 APJ PathHunter beta-arrestin, luminescence; 0% DMSO wells, 100% apelin; activation, % at 20 µM; 0.11% of 330,000 active;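 active = activation more than six SD over the plate average, tested at 20 µM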;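 note: 0% = DMSO alone and 100% = apelin-13 at 10 nM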
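Test system: CHO-K1 APJ beta-arrestin complementation cell line. Amount: cell density 1000 per well. Controls: DMSO negative, 10 nM Apelin-13 positive. Signal: luminescent beta-gal fragment complementation, chemiluminescent substrate. Read-out basis: agonist-driven arrestin binding to APJ. Timing: compound stimulation 90 min at 25 °C, detection 60 min.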
APJ antag = antagonists of human APJ apelin receptor; CHO-K1 APJ beta-arrestin complementation, luminescence; inhibition, % at 20 µM; 0.32% of 330,000 active; P35414;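 active = inhibition above about 40% at 20 µM, limit read from the data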;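 note: cells challenged with 10 nM apelin-13 agonist together with compound; plate controls were apelin-13 plus DMSO wells for no effect and DMSO wells lacking apelin-13 for full effect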
EBI2 block = antagonists of human EBI2 receptor; 0.81% of 360,000 active; inhibition, % at 5 µM; AID 651636; EBI2 beta-arrestin recruitment, luminescence, 7a,25-OHC stimulated; P32249; in the data active = inhibition above about 38%;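 note: enzyme fragment complementation signal reports receptor beta-arrestin coupling in cells; 0% = agonist plus DMSO wells and 100% = wells without agonist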
Target sequence (P32249 whole entry, looked up, the tested form may be a part): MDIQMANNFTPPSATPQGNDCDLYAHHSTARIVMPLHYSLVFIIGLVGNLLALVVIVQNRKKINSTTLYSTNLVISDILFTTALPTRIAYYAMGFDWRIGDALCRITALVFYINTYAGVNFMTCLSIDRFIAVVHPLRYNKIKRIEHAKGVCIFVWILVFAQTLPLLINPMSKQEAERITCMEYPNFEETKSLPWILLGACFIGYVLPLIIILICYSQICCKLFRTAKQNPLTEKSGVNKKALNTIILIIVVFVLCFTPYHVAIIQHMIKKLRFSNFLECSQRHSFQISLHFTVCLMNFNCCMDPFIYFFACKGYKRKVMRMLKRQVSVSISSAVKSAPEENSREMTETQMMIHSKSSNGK
CXCR6 block = inhibitors of human CXCR6 receptor; CHO-K1 PathHunter CXCR6 beta-arrestin, luminescence; 0.36% of 360,000 active; inhibition, % at 20 µM; in the data active = inhibition above about 34%, passing the limit was not always enough;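 note: antagonist mode with CXCL16 agonist at 10 nM final; 0% = 10 nM CXCL16 with DMSO and 100% = unstimulated wells without agonist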
EBI2 antag conf = confirmation of human EBI2 receptor antagonists; shares compounds with EBI2 block; EBI2 beta-arrestin luminescence, 7a,25-OHC antagonism; inhibition, % at 5 µM; 29% of 2,400 active; AID 651997;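 active = inhibition of at least 50%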
EBI2 ag = counter-screen for EBI2 antagonists: EBI2 agonist activity; shares compounds with EBI2 block; EBI2-expressing cells, agonist mode, luminescence, 60 min; 0% vehicle, 100% 7α,25-dihydroxycholesterol control; activation, % at 5 µM; 2,400 tested, under 10 active;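 active = activation of at least 50%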
bGal counter = inhibits E. coli beta-galactosidase, counter-screen for EBI2 antagonists. inhibition, % at 5 µM. shares compounds with EBI2 block. purified beta-galactosidase, luminescent Galacton Star, 15 min. AID 652176. 1% of 2,400 active;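 active = replicate-average signal at least 3 plate SD below neutral wells, shown as high inhibition, flagging enzyme-inhibiting false positives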;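 note: 0% = DMSO wells with enzyme and 100% = wells lacking enzyme; higher means stronger loss of beta-gal luminescence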
* = called active by the depositor; / = not tested or not shown. The list is not random: actives were taken first. Their share in the collection is about 1.5%.

SMILES	CCR6 antag	APJ ag	APJ antag	EBI2 block	CXCR6 block	EBI2 antag conf	EBI2 ag	bGal counter
CCOc1ccc(NC(=O)c2ccncc2)cc1	-18	-4	-9	-2	-5	/	/	/
CN(C)c1ccc(NC(=O)c2sc(SCC(=O)Nc3nccs3)nc2N)cc1	3	6	-9	52*	-6	33	2	9
C=CCn1c(Cn2c(-c3cnccn3)nc3ccccc32)nc2ccccc21	/	/	/	1	12	/	/	/
COc1ccc(CCNC(=S)N2CCN(S(=O)(=O)c3ccc(C)cc3)CC2)cc1	16	7	14	52*	1	43	1	0
Cc1ccc2nc(-c3ccc(C#N)cc3)c(Cc3ccccc3C(F)(F)F)n2c1	/	/	/	47*	15	13	-1	-9
CCc1nc2ccc(C(=O)NCc3cccs3)cn2c1N(CC)Cc1cccc(Br)c1	/	/	/	18	16	/	/	/
Cc1ccc(NS(=O)(=O)c2cc(C(=O)NCCSc3ccc(C)cc3)ccc2C)cc1	18	1	-8	44*	8	11	-2	-8
CC(C)NC(=O)C1(C)CN(S(C)(=O)=O)CC(=O)N1C1CC1 (stereo not given)	/	/	/	-8	/	/	/	/
COc1ccc(NC(=O)C2CCC(CNS(=O)(=O)c3cccs3)CC2)cc1 (stereo not given)	14	-2	4	47*	-12	16	1	5
CCOC(=O)C1CCN(C(=O)COc2ccc(Br)cc2)CC1	7	-2	-7	75*	-6	67*	0	-12
CCN(CC)S(=O)(=O)c1ccc(N2CCCCC2)c(NC(=O)/C(C#N)=C/c2ccc(OC)cc2)c1	12	-1	-9	42*	-5	41	1	-1
CCOc1ccc(-c2cn(-c3ccc(OC)cc3)c(SC)n2)cc1	11	1	-2	65*	-1	26	-1	-12
Cn1cccc1Cc1nnc(SCC(=O)Nc2cccc(F)c2)n1CCc1ccccc1	1	-1	16	45*	7	39	-2	-8
O=C(Nc1cccc(F)c1)N1CCC(c2ccccc2)CC1	13	-3	1	67*	-1	41	0	-9
Cc1ccc(C2CCN(C(=O)Nc3ccccc3)C2)cc1 (stereo not given)	3	-2	4	60*	0	47	-1	7
c1ccc2c(c1)ccn1c(Cc3ccsc3)c(C3CCCCC3)nc21	/	/	/	26	16	/	/	/
O=C(O)c1ccc(/C=C2/SC(=S)N(Cc3ccccc3)C2=O)cc1	-5	/	/	10	11	/	/	/
O=C(Cn1c(C(=O)c2ccccc2)nc2ccccc21)c1ccc(Cl)cc1	20	/	/	-11	11	/	/	/
COc1ccc(-n2c(Cc3cccn3C)nnc2SCC(=O)NCCc2ccccc2)cc1	12	-1	6	44*	6	36	-1	4
O=C(Oc1ccc(-c2cnc3ccccc3n2)cc1)c1cc([N+](=O)[O-])ccc1Cl	12	6	-13	55*	1	12	0	4
Cc1ccc2nc(/C(C#N)=C\c3ccc(N4CCOCC4)o3)[nH]c2c1	21	0	9	6	14	/	/	/
CCOc1cc(OCC)cc(C(=O)N2CCC[C@H]2C(=O)N2CCC[C@H]2C(=O)N[C@H](C)c2ccccc2)c1	/	/	/	-14	1	/	/	/
Cc1cccc(N2CCN(C(=O)CNC(=O)Cc3ccccc3)CC2)c1C	16	-2	-7	12	-3	/	/	/
CC(=O)Nc1sc(N/N=C\c2ccc(O)cc2)nc1-c1cccs1	23	-5	-18	3	4	/	/	/
COc1ccc(CCCNC(=O)C2CCC(=O)N(Cc3ccc(Cl)cc3)C2)cc1 (stereo not given)	11	-2	-25	49*	2	24	0	9
SMILES	CCR6 antag	APJ ag	APJ antag	EBI2 block	CXCR6 block	EBI2 antag conf	EBI2 ag	bGal counter
COc1cc2ccccc2cc1C(=O)NC1CCC(C)CC1 (stereo not given)	18	-4	-1	65*	11	48	0	4
O=C(CSc1ccccc1)N1CCN(S(=O)(=O)c2ccccc2)CC1	14	-1	0	28	-9	/	/	/
CCNC(=O)C1(C)CCN(Cc2csc(-c3ccccc3)n2)C1 (stereo not given)	/	/	/	0	4	/	/	/
COC(=O)CSc1cc(C(=O)c2nccn2C)c2ccccc2n1	14	-1	3	3	-1	/	/	/
O=C(c1ccc2ccccc2c1)N1CCN(c2ccc(O)cc2)CC1	8	0	-15	57*	5	26	-1	-11
COc1ccc([C@H]2CC(=O)C=C(c3ccc(OC(F)(F)F)cc3)C2)cc1	14	-2	15	68*	2	40	-1	-9
COc1ccccc1C(=O)N1CCN(C(=O)c2oc3c(C)c(C)ccc3c2C)CC1	/	/	/	51*	-16	43	0	-20
CSc1cc(-c2ccc(Cl)cc2)c(C(=O)NC(C)C)s1	7	2	-3	47*	9	34	1	-1
COc1cccc(OCC(O)CN2CCN(C(c3ccccc3)c3ccccc3)CC2)c1 (stereo not given)	0	1	-15	38*	0	16	-1	-11
COc1cccc(S(=O)(=O)N(C)C[C@H]2OCc3cnnn3CCCC(=O)N([C@@H](C)CO)C[C@@H]2C)c1	/	/	/	-1	-7	/	/	/
Cc1ccc(NC(=O)C2c3ccccc3-c3ccccc32)cc1	/	/	/	-2	3	/	/	/
CCOc1cc(/C=N/NC(=O)COc2nc(C)cc(COC)c2C#N)ccc1O	-15	-2	0	62*	3	36	2	1
COc1cc(/C=C(\C#N)C(=O)c2c(C)[nH]c3ccccc23)cc(OC)c1OC	11	1	6	45*	-5	35	3	7
CCCCCCCCCCCCCCCC(O)C[N+](C)(C)CCO (stereo not given)	34	/	/	1	21	/	/	/
Cc1ccc(CNC(=O)C2CCN(S(=O)(=O)c3ccc4c(c3)OCCCO4)CC2)cc1	9	-1	6	79*	3	67*	2	8
CCNC(=O)C1(C)CCN(Cc2ccc(C#N)cc2)C1 (stereo not given)	/	/	/	-7	0	/	/	/
CC1(C(=O)NS(=O)(=O)Cc2ccccc2C(F)(F)F)CCN1C(=O)Cc1cccs1 (stereo not given)	/	/	/	-3	-8	/	/	/
